One block for each molecule: values may come before it. Activity calls are given as the source filed them. The calls are words filed in the database; no cut-off is given here.
Assays:
[1] = molecular target: T1, C-X-C chemokine receptor type 2 (Homo sapiens, UniProt P25025); experiment: Inhibition of CXCR2 (unknown origin) expressed in HEK293T cells cotransfected with GFP-p22F assessed as reduction in IL-8-induced cAMP incubated for 10 mins followed by IL-8 stimulation and measured after 10 mins by luminescence based assay; assay type: functional, cell-based
T1 sequence (P25025 whole entry): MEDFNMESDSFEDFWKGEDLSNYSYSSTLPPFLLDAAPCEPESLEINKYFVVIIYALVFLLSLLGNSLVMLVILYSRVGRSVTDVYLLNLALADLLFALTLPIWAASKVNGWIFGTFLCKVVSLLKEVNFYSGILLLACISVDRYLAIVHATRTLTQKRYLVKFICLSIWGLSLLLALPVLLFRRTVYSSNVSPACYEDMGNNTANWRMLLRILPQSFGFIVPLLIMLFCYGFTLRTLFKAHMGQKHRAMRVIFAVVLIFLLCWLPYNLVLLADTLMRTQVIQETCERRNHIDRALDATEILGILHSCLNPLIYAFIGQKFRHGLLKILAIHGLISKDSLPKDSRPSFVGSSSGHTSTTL
Method in brief: (§1)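 293T-CXCR2-GFP-p22F cells express a cAMP-sensitive firefly luciferase. They were seeded at 30000 cells/well overnight in CO2-independent medium with 10% FBS, then incubated with 1% cAMP reagent for 2 h at 37 °C. Cells were pretreated with compound for 10 min, given CXCL8 (50 nM) for 10 min, then stimulated with forskolin (50 μM) until maximal signal (~80 min). Luminescence read-out.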

[2] = molecular target: T2, C-X-C chemokine receptor type 2 (Homo sapiens) (UniProt P25025); experiment: Antagonist activity at CXCR2 (unknown origin) expressed in HEK293T cells cotransfected with GFP and p22F assessed as inhibition of CXCL8-reduced cAMP production at 10 uM incubated for 10 mins followed by CXCL8 stimulation and measured after 10 mins by luminescence based assay; assay type: functional, cell-based; details: time 20.0 min; method in brief: as §1
T2 sequence (whole entry): T1 sequence (P25025 whole entry)

[3] = molecular target: T2, C-X-C chemokine receptor type 2 (Homo sapiens); experiment: Antagonist activity at CXCR2 (unknown origin) expressed in HEK293T cells cotransfected with GFP and p22F assessed as inhibition of […] at 30 uM incubated at 37 degC for 30 min and at room temperature for 30 min by fluorescence based assay; assay type: functional, cell-based; details: time 60.0 min
Method in brief: (§2)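 293T-CXCR2-GFP cells were seeded at 30000 cells/well and loaded next day with Fluo-4 NW dye plus probenecid ([…] final). Loading was 30 min at 37 °C, then 30 min at room temperature, protected from light. Compound and CXCL8 (300 nM, by injector) were added. Fluorescence was read immediately (ex 490/em 535 nm) and normalized to the pre-stimulation baseline.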

[4] = molecular target: T2, C-X-C chemokine receptor type 2 (Homo sapiens); experiment: Antagonist activity at CXCR2 (unknown origin) expressed in HEK293T cells cotransfected with GFP assessed as inhibition of CXCL8-induced ERK1/2 phosphorylation pretreated at 10 to 30 uM followed by treated with CXCL8 by immunoblot assay; assay type: cell-based; details: dose 10-30 µM
Method in brief: (§3)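 293T-CXCR2-GFP cells (5 x 10^5/well) were attached overnight, treated with compounds and lysed in RIPA buffer with protease/phosphatase inhibitors. Lysates were normalized by BCA and resolved on 10% SDS-PAGE. Blots were probed overnight at 4 °C with antibodies (1:500-1:1000) to p-ERK1/2, p-JNK, p-cJUN or p-p38, then with a fluorescent secondary antibody, and imaged by infrared imaging.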

[5] = molecular target: T1, C-X-C chemokine receptor type 2; experiment: (§4) Antagonist activity at CXCR2 (unknown origin) expressed in U2OS cells cotransfected with beta-arrestin/TEV protease fusion protein and beta-lactamase assessed as inhibition of CXCL8-induced beta arrestin2 recruitment preincubated for 30 mins followed by CXCL8 stimulation and measured after 5 hrs by FRET based fluorescence/Tango assay; assay type: cell-based
[6] = molecular target: T2, C-X-C chemokine receptor type 2 (Homo sapiens); experiment: Antagonist activity at CXCR2 (unknown origin) expressed in HEK293T cells cotransfected with GFP assessed as inhibition of CXCL8-induced p38 phosphorylation at 10 to 30 uM post CXCL8 treatment by immunoblot assay; assay type: cell-based; details: dose 10-30 µM; method in brief: as §3
[7] = molecular target: T2, C-X-C chemokine receptor type 2 (Homo sapiens); experiment: Antagonist activity at CXCR2 (unknown origin) expressed in HEK293T cells cotransfected with GFP assessed as inhibition of CXCL8-induced JNK phosphorylation at 10 to 30 uM post CXCL8 treatment by immunoblot assay; assay type: cell-based; details: dose 10-30 µM; method in brief: as §3
[8] = molecular target: T2, C-X-C chemokine receptor type 2 (Homo sapiens); experiment: Antagonist activity at CXCR2 (unknown origin) expressed in HEK293T cells cotransfected with GFP assessed as inhibition of CXCL8-induced cJUN phosphorylation at 10 to 30 uM post CXCL8 treatment by immunoblot assay; assay type: cell-based; details: dose 10-30 µM; method in brief: as §3
[9] = molecular target: T2, C-X-C chemokine receptor type 2 (Homo sapiens); experiment: Antagonist activity at CXCR2 (unknown origin) expressed in HEK293T cells cotransfected with GFP assessed as inhibition of CXCL8-induced AKT phosphorylation at 10 to 30 uM post CXCL8 treatment by immunoblot assay; assay type: cell-based; details: dose 10-30 µM
U2OS = experiment: Antimigratory activity against human U2OS cells overexpressing CXCR2/bla assessed as reduction in CXCL8-mediated wound closure at 10 uM incubated for 20 mins followed by CXCL8 stimulation and measured after 24 hrs by Giemsa staining based scratch wound healing assay; assay type: functional, cell-based; details: time 24.3 hrs
Method in brief: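 CXCR2-bla U2OS cells were seeded at 35000/well in DMEM with 1% FBS overnight and scratched with a pipette tip. Compounds (10 μM) were added for 20 min, then CXCL8 (60 nM) for 24 h; unstimulated wells served as control. Cells were methanol-fixed, Giemsa-stained and imaged by transmitted light. Two independent experiments were run in duplicate.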

SK-OV-3 = experiment: Inhibition of colony formation in human SK-OV-3 cells at 8.9 to 20 uM incubated for 7 to 10 days in presence of doxorubicin by crystal violet staining based assay; assay type: functional, cell-based; details: dose 8.9-20 µM, time 7-10 day
Method in brief: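 Colony formation: cells were seeded at 300/well, attached overnight, then treated with compounds for 7-10 days until colonies formed in DMSO wells. Colonies were stained with 0.05% crystal violet for 30 min and washed with water.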

[10] = molecular target: T2, C-X-C chemokine receptor type 2 (Homo sapiens); experiment: as §4, with “recruitment at 10 uM” for “recruitment”, “assay relative to control” for “assay”; assay type: cell-based
Method in brief: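 Tango assay: CXCR2-bla or CXCR4-bla U2OS cells were seeded at 11000/well for 24 h in DMEM with 1% dialyzed FBS. Cells were pretreated with inhibitor for 30 min, then given CXCL8 (12 nM; CXCR2) or SDF-1α (60 nM; CXCR4) for 5 h at 37 °C. […] IC50 is the mean±SD of ≥3 independent experiments.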

[11] = molecular target: C-X-C chemokine receptor type 4 (Homo sapiens, UniProt P61073); experiment: Antagonist activity at CXCR4 (unknown origin) expressed in U2OS cells cotransfected with beta-arrestin/TEV protease fusion protein and beta-lactamase assessed as inhibition of SDF1-alpha-induced beta arrestin2 recruitment preincubated for 30 mins followed by SDF1-alpha stimulation and measured after 5 hrs by FRET based fluorescence/Tango assay
[12] = molecular target: T2, C-X-C chemokine receptor type 2 (Homo sapiens); experiment: Antagonist activity at CXCR2 (unknown origin) expressed in HEK293T cells cotransfected with GFP and p22F assessed as inhibition of CXCL8-reduced cAMP production at 5 uM incubated for 10 mins followed by CXCL8 stimulation and measured after 10 mins by luminescence based assay; assay type: functional, cell-based; details: filed as antagonist, time 20.0 min; method in brief: as §1
[13] = molecular target: T2, C-X-C chemokine receptor type 2 (Homo sapiens); experiment: Antagonist activity at CXCR2 (unknown origin) expressed in HEK293T cells cotransfected with GFP and p22F assessed as inhibition of […] at 15 uM incubated at 37 degC for 30 min and at room temperature for 30 min by fluorescence based assay; assay type: functional, cell-based; details: filed as antagonist, time 60.0 min; method in brief: as §2
[14] = molecular target: T2, C-X-C chemokine receptor type 2 (Homo sapiens); experiment: Antagonist activity at CXCR2 (unknown origin) expressed in HEK293T cells cotransfected with GFP assessed as inhibition of CXCL8-induced ERK1/2 phosphorylation pretreated at 10 uM followed by treated with CXCL8 by immunoblot assay; assay type: cell-based; details: filed as antagonist; method in brief: as §3
[15] = molecular target: T2, C-X-C chemokine receptor type 2 (Homo sapiens); experiment: Antagonist activity at CXCR2 (unknown origin) expressed in HEK293T cells cotransfected with GFP assessed as inhibition of CXCL8-induced p38 phosphorylation at 10 uM post CXCL8 treatment by immunoblot assay; assay type: cell-based; method in brief: as §3
[16] = molecular target: T2, C-X-C chemokine receptor type 2 (Homo sapiens); experiment: Antagonist activity at CXCR2 (unknown origin) expressed in HEK293T cells cotransfected with GFP assessed as inhibition of CXCL8-induced JNK phosphorylation at 10 uM post CXCL8 treatment by immunoblot assay; assay type: cell-based; method in brief: as §3
[17] = molecular target: T2, C-X-C chemokine receptor type 2 (Homo sapiens); experiment: Antagonist activity at CXCR2 (unknown origin) expressed in HEK293T cells cotransfected with GFP assessed as inhibition of CXCL8-induced cJUN phosphorylation at 10 uM post CXCL8 treatment by immunoblot assay; assay type: cell-based; method in brief: as §3
[18] = molecular target: T2, C-X-C chemokine receptor type 2 (Homo sapiens); experiment: Antagonist activity at CXCR2 (unknown origin) expressed in HEK293T cells cotransfected with GFP assessed as inhibition of CXCL8-induced AKT phosphorylation at 10 uM post CXCL8 treatment by immunoblot assay; assay type: cell-based

C-X-C chemokine receptor type 4, sequence (P61073 whole entry, the tested form may be a part): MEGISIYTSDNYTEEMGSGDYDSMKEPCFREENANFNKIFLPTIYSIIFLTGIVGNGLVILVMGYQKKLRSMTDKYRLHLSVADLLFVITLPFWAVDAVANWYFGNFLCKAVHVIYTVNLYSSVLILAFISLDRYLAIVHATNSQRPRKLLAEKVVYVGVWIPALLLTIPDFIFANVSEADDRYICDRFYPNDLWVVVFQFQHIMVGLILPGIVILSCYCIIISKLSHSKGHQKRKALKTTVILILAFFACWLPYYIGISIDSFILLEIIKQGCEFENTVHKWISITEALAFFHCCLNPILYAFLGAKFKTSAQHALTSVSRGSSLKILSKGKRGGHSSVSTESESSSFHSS

IC50 [1]: 7.79 µM | Activity ([2]; filed as antagonist): Active | Activity [3]: inactive | Activity [4]: inactive
Compound: CSc1nnc2n(-c3ccccc3)c(=O)c3c4c(sc3n12)CCC[C@H]4C

IC50 [5]: 1.1 µM | Activity [2]: inactive | Activity [3]: inactive | Activity ([4]; filed as antagonist): Active | Activity [6]: inactive | Activity [7]: inactive | Activity [8]: inactive | Activity [9]: inactive | inhibition [10]: 87% | IC50 [11]: > 30 µM
Compound: CC(C)(C)OC(=O)c1c(NC(=S)Nc2ccc(F)cc2)sc2c1CCOC2
inhibition (U2OS): Active | inhibition (SK-OV-3): Active

Activity [12]: Active | Activity [13]: Active | Activity [14]: Active | Activity [15]: inactive | Activity [16]: inactive | Activity [17]: inactive | Activity [18]: inactive
Compound: N#Cc1ccc(NC(=O)Nc2ccccc2Br)c2nn[nH]c12
inhibition (U2OS): Active
